Experimental data taken from ChEMBL document CHEMBL3272012, “5-(Tetradecyloxy)-2-furancarboxylic acid and related hypolipidemic fatty acid-like alkyloxyarylcarboxylic acids” (J Med Chem, 1977).
Blank lines part the entries; values can stand above or below the molecule they belong to.

Legend:
Rattus norvegicus [1] = experiment: Hypolipidemic activity in Wistar rat assessed as reduction in plasma triglyceride level at 311 umol/kg/day administered through diet for 10 days; assay type: functional; details: 240 h
Procedure, shortened: (§1)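 Young male Wistar rats, 170-190 g initial weight, six per group, fed drug mixed thoroughly into Purina Lab Chow ad libitum for the stated days; daily dose calculated from food consumption and body weight. Bled by cardiac puncture at end; plasma cholesterol and triglycerides by automated procedures, expressed as percent reduction versus simultaneous untreated controls; Student's t test.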

Rattus norvegicus [2] = experiment: Increase in cholesterol level in Wistar rat liver at 311 umol/kg/day administered through diet for 10 days; assay type: ADME, organism-based; details: in vivo, po, 240 h
Rattus norvegicus [3] = experiment: Increase in liver weight in Wistar rat at 311 umol/kg/day administered through diet for 10 days; assay type: ADME, organism-based; details: in vivo, po, 240 h
Rattus norvegicus [4] = experiment: Hypolipidemic activity in Wistar rat assessed as reduction in plasma cholesterol level at 311 umol/kg/day administered through diet for 10 days; assay type: functional; details: 240 h
Procedure, shortened: (§2)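 Young male Wistar rats, 170-190 g at start, in groups of six, given compound mixed into Purina Lab Chow ad libitum for 4 or 10 days as stated. Daily dose was calculated from food consumption and body weight. Plasma was taken by cardiac puncture at the end and cholesterol measured by automated procedure. Results are % reduction versus a concurrent untreated control group, with Student's t test.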

Rattus norvegicus [5] = experiment: Increase in cholesterol level in Wistar rat liver at 406 umol/kg/day administered through diet for 10 days; assay type: ADME, organism-based; details: in vivo, po, 240 h
Rattus norvegicus [6] = experiment: Hypolipidemic activity in Wistar rat assessed as reduction in plasma cholesterol level at 406 umol/kg/day administered through diet for 10 days; assay type: functional; details: 240 h; procedure, shortened: as §2
Rattus norvegicus [7] = experiment: Hypolipidemic activity in Wistar rat assessed as reduction in plasma triglyceride level at 406 umol/kg/day administered through diet for 10 days; assay type: functional; details: 240 h
Rattus norvegicus [8] = experiment: Hypolipidemic activity in Wistar rat assessed as reduction in plasma cholesterol level at 400 umol/kg/day administered through diet for 4 days; assay type: functional; details: 96 h; procedure, shortened: as §2
Rattus norvegicus [9] = experiment: Hypolipidemic activity in Wistar rat assessed as reduction in plasma triglyceride level at 400 umol/kg/day administered through diet for 4 days; assay type: functional; details: 96 h
Rattus norvegicus [10] = experiment: Increase in cholesterol level in Wistar rat liver at 400 umol/kg/day administered through diet for 4 days; assay type: ADME, organism-based; details: in vivo, po, 96 h
Rattus norvegicus [11] = experiment: Increase in liver weight in Wistar rat at 400 umol/kg/day administered through diet for 4 days; assay type: ADME, organism-based; details: in vivo, po, 96 h
Rattus norvegicus [12] = experiment: Increase in liver weight in Wistar rat at 406 umol/kg/day administered through diet for 10 days; assay type: ADME, organism-based; details: in vivo, po, 240 h
Rattus norvegicus [13] = experiment: Increase in liver weight in Wistar rat at 291 umol/kg/day administered through diet for 4 days; assay type: ADME, organism-based; details: in vivo, po, 96 h
Rattus norvegicus [14] = experiment: Hypolipidemic activity in Wistar rat assessed as reduction in plasma triglyceride level at 291 umol/kg/day administered through diet for 4 days; assay type: functional; details: 96 h; procedure, shortened: as §1
Rattus norvegicus [15] = experiment: Hypolipidemic activity in Wistar rat assessed as reduction in plasma cholesterol level at 291 umol/kg/day administered through diet for 4 days; assay type: functional; details: 96 h; procedure, shortened: as §2
Rattus norvegicus [16] = experiment: Hypolipidemic activity in Wistar rat assessed as reduction in plasma triglyceride level at 369 umol/kg/day administered through diet for 4 days; assay type: functional; details: 96 h
Procedure, shortened: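 Young male Wistar rats, 170-190 g at start, six per group, given compound mixed into Purina Lab Chow, fed ad libitum for 4 or 10 days. Daily dose calculated from food consumption and body weight. Rats bled by cardiac puncture at end of treatment. Plasma triglycerides determined by automated procedure. Expressed as percent reduction versus a concurrent untreated control group, Student's t test.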

Rattus norvegicus [17] = experiment: Increase in liver weight in Wistar rat at 369 umol/kg/day administered through diet for 4 days; assay type: ADME, organism-based; details: in vivo, po, 96 h
Rattus norvegicus [18] = experiment: Hypolipidemic activity in Wistar rat assessed as reduction in plasma cholesterol level at 369 umol/kg/day administered through diet for 4 days; assay type: functional; details: 96 h; procedure, shortened: as §2
Rattus norvegicus [19] = experiment: Increase in liver weight in Wistar rat at 428 umol/kg/day administered through diet for 4 days; assay type: ADME, organism-based; details: in vivo, po, 96 h
Rattus norvegicus [20] = experiment: Hypolipidemic activity in Wistar rat assessed as reduction in plasma cholesterol level at 423 umol/kg/day administered through diet for 4 days; assay type: functional; details: 96 h
Procedure, shortened: (§3)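 Young male Wistar rats, 170-190 g initial weight, groups of six, given compound mixed thoroughly into Purina Lab Chow ad libitum for 4 or 10 days as stated. Daily dose calculated from food consumption and body weight. Bled by cardiac puncture at end of treatment; plasma cholesterol measured by automated procedure. Expressed as percent reduction versus simultaneous untreated control group; Student's t test.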

Rattus norvegicus [21] = experiment: Increase in liver weight in Wistar rat at 423 umol/kg/day administered through diet for 4 days; assay type: ADME, organism-based; details: in vivo, po, 96 h
Rattus norvegicus [22] = experiment: Hypolipidemic activity in Wistar rat assessed as reduction in plasma triglyceride level at 423 umol/kg/day administered through diet for 4 days; assay type: functional; details: 96 h
Rattus norvegicus [23] = experiment: Hypolipidemic activity in Wistar rat assessed as reduction in plasma cholesterol level at 417 umol/kg/day administered through diet for 4 days; assay type: functional; details: 96 h; procedure, shortened: as §3
Rattus norvegicus [24] = experiment: Increase in liver weight in Wistar rat at 417 umol/kg/day administered through diet for 4 days; assay type: ADME, organism-based; details: in vivo, po, 96 h
Rattus norvegicus [25] = experiment: Hypolipidemic activity in Wistar rat assessed as reduction in plasma triglyceride level at 417 umol/kg/day administered through diet for 4 days; assay type: functional; details: 96 h

SMILES: CCCCCCCCCCCCOc1ccc(C(=O)CC(=O)OC)cc1
Activity (Rattus norvegicus [5]): 24% | inhibition in vivo at 406 µmol/kg (Rattus norvegicus [6]): 27% | inhibition in vivo at 406 µmol/kg (Rattus norvegicus [7]): 71% | inhibition in vivo at 400 µmol/kg (Rattus norvegicus [8]): 35% | inhibition in vivo at 400 µmol/kg (Rattus norvegicus [9]): 84% | Activity (Rattus norvegicus [10]): 32% | Activity (Rattus norvegicus [11]): 22% | Activity (Rattus norvegicus [12]): 34%

SMILES: CCCCCCCCCCCCCCOc1ccc(C(=O)O)c(OCCCCCCCCCCCCCC)c1
Activity (Rattus norvegicus [13]): 7% | inhibition in vivo at 291 µmol/kg (Rattus norvegicus [14]): 0% | inhibition in vivo at 291 µmol/kg (Rattus norvegicus [15]): 0%

SMILES: CCCCCCCCCCCCCCSc1ccc(C(=O)O)cc1
Activity (Rattus norvegicus [19]): 6%

Further lines, with some results ahead:

Activity (Rattus norvegicus [2]): 0% | Activity (Rattus norvegicus [3]): 0%
SMILES: CCCCCCCCCCCCCCCCOc1ccc(C(=O)CC(=O)O)cc1
inhibition in vivo at 311 µmol/kg (Rattus norvegicus [1]): 49% | inhibition in vivo at 311 µmol/kg (Rattus norvegicus [4]): 29%

Activity (Rattus norvegicus [17]): 6%
SMILES: CCCCCCCCCCCCCCOc1ccc(C(=O)C(Cl)(Cl)Cl)o1
inhibition in vivo at 369 µmol/kg (Rattus norvegicus [16]): 33% | inhibition in vivo at 369 µmol/kg (Rattus norvegicus [18]): 9%

Activity (Rattus norvegicus [21]): 0%
SMILES: CCCCCCCCCCCCCCOc1ccc(C(=O)OC)cc1C(=O)OC
inhibition in vivo at 423 µmol/kg (Rattus norvegicus [20]): 7% | inhibition in vivo at 423 µmol/kg (Rattus norvegicus [22]): 10%

Activity (Rattus norvegicus [24]): 0%
SMILES: CCCCCCCCCCCCCCOc1ccc(C(=O)OC)c(OC)c1
inhibition in vivo at 417 µmol/kg (Rattus norvegicus [23]): 7% | inhibition in vivo at 417 µmol/kg (Rattus norvegicus [25]): 0%
